Measured values taken from ChEMBL document CHEMBL1125789, “Synthesis and selective class III antiarrhythmic activity of novel N-heteroaralkyl-substituted 1-(aryloxy)-2-propanolamine and related propylamine derivatives” (J Med Chem, 1991).

Assays:
Canis familiaris [1] = species on record: Canis familiaris; test: repolarization to reach -60mV, in canine Purkinje Fibers at a concentration of 3.0 uM at 1000 ms (simulating normal heart rate); format: functional, Canis lupus familiaris, Purkinje fiber
In short: (§1)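 Purkinje fiber bundles were stimulated with square-wave current pulses of 2.0 ms at twice threshold and equilibrated for at least 1 h, or until action potential parameters were steady. Each concentration was superfused for 45-60 min to reach steady state. Action potentials were recorded at four to six sites per fiber, under control and after drug.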

Canis familiaris [2] = species on record: Canis familiaris; test: Repolarization to reach -60mV, in canine Purkinje Fibers at a concentration of 3.0 uM at 300 ms (simulating tachycardia); format: functional, Canis lupus familiaris, Purkinje fiber
In short: (§2)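 Isolated canine Purkinje fiber bundles were driven by square-wave pulses 2.0 ms long at 2× threshold and equilibrated ≥1 h to steady state. Each concentration was superfused 45–60 min before recording, and action potentials were sampled at 4–6 sites per fiber in control and after drug, giving Vmax and APD to −60 mV.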

Canis familiaris [3] = species on record: Canis familiaris; test: Maximum rate of rise of the upstroke of transmembrane potential, in canine Purkinje Fibers at a concentration of 3.0 uM at 300 ms (simulating tachycardia); format: functional; set-up: unit not given here; details: Canis lupus familiaris, Purkinje fiber; in short: as §2
Canis familiaris [4] = species on record: Canis familiaris; test: Maximum rate of rise of the upstroke of transmembrane potential, in canine Purkinje Fibers at a concentration of 3.0 uM at 1000 ms (simulating normal heart rate); format: functional; set-up: unit not given here; details: Canis lupus familiaris, Purkinje fiber; in short: as §2
Canis familiaris [5] = species on record: Canis familiaris; test: repolarization to reach -60mV, in canine Purkinje Fibers at a concentration of 0.3 uM at 1000 ms (simulating normal heart rate); format: functional, Canis lupus familiaris, Purkinje fiber; in short: as §1
Canis familiaris [6] = species on record: Canis familiaris; test: Maximum rate of rise of the upstroke of transmembrane potential, in canine Purkinje Fibers at a concentration of 1.0 uM at 1000 ms (simulating normal heart rate); format: functional; set-up: unit not given here; details: Canis lupus familiaris, Purkinje fiber; in short: as §2
Canis familiaris [7] = species on record: Canis familiaris; test: Repolarization to reach -60mV, in canine Purkinje Fibers at a concentration of 1.0 uM at 300 ms (simulating tachycardia); format: functional, Canis lupus familiaris, Purkinje fiber; in short: as §2
Canis familiaris [8] = species on record: Canis familiaris; test: Repolarization to reach -60mV, in canine Purkinje Fibers at a concentration of 0.3 uM at 300 ms (simulating tachycardia); format: functional, Canis lupus familiaris, Purkinje fiber; in short: as §2
Canis familiaris [9] = species on record: Canis familiaris; test: Maximum rate of rise of the upstroke of transmembrane potential, in canine Purkinje Fibers at a concentration of 0.3 uM at 300 ms (simulating tachycardia); format: functional; set-up: unit not given here; details: Canis lupus familiaris, Purkinje fiber; in short: as §2
Canis familiaris [10] = species on record: Canis familiaris; test: Maximum rate of rise of the upstroke of transmembrane potential, in canine Purkinje Fibers at a concentration of 1.0 uM at 300 ms (simulating tachycardia); format: functional; set-up: unit not given here; details: Canis lupus familiaris, Purkinje fiber; in short: as §2
Canis familiaris [11] = species on record: Canis familiaris; test: repolarization to reach -60mV, in canine Purkinje Fibers at a concentration of 1.0 uM at 1000 ms (simulating normal heart rate); format: functional, Canis lupus familiaris, Purkinje fiber; in short: as §1
Canis familiaris [12] = species on record: Canis familiaris; test: Maximum rate of rise of the upstroke of transmembrane potential, in canine Purkinje Fibers at a concentration of 0.3 uM at 1000 ms (simulating normal heart rate); format: functional; set-up: unit not given here; details: Canis lupus familiaris, Purkinje fiber; in short: as §2
Canis familiaris [13] = test: Atrial conduction time by the compound in open chest anesthetized dog, after iv administration at a dose of 5.0 mg/kg.; format: functional, Canis lupus familiaris, Cardiac atrium; set-up: unit not given here
In short: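 Mongrel dogs anesthetized with sodium pentobarbital (30 mg/kg iv, then 5 mg/kg per h), chest opened, paced at BCL 300 ms. Atrial conduction time was taken as the interval between electrograms recorded at the proximal and distal sites of the atrial recording electrode array, before and after iv or intraduodenal dosing. Values are changes from control.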

Canis familiaris [14] = test: Heart beat by the compound in open chest anesthetized dog, after iv administration at a dose of 5.0 mg/kg.; format: functional, Canis lupus familiaris; set-up: unit not given here
In short: (§3)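 Hemodynamics (heart rate, mean arterial pressure) recorded in pentobarbital-anesthetized (30 mg/kg iv, 5 mg/kg per h maintenance) open-chest mongrel dogs during the refractoriness study at BCL 300 ms. Readings were taken before and after iv or intraduodenal compound and expressed as change from control.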

Canis familiaris [15] = test: Mean arterial pressure by the compound in open chest anesthetized dog, after iv administration at a dose of 5.0 mg/kg.; format: functional, Canis lupus familiaris, Artery; set-up: unit not given here; in short: as §3
Canis familiaris [16] = test: Atrial effective refractory period by the compound in open chest anesthetized dog, after iv administration at a dose of 5.0 mg/kg.; format: functional, Canis lupus familiaris, Cardiac atrium; set-up: unit not given here
In short: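 Open-chest mongrel dogs under sodium pentobarbital anesthesia (30 mg/kg iv plus 5 mg/kg per h), paced at basic cycle length 300 ms. Atrial effective refractory period was determined by electrical stimulation before and after iv or intraduodenal compound and reported as change from control.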

Canis familiaris [17] = test: Ventricular effective refractory period by the compound in open chest anesthetized dog, after iv administration at a dose of 5.0 mg/kg.; format: functional, Canis lupus familiaris, Heart; set-up: unit not given here
Canis familiaris [18] = test: Ventricular conduction time by the compound in open chest anesthetized dog, after iv administration at a dose of 5.0 mg/kg.; format: functional, Canis lupus familiaris, Heart; set-up: unit not given here
In short: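 Mongrel dogs were anesthetized with sodium pentobarbital (30 mg/kg iv, then 5 mg/kg per h), the chest opened, and the heart paced at BCL 300 ms. Compound was given iv or intraduodenally. Ventricular conduction time was taken as the interval between electrograms at the proximal and distal sites of the recording electrode array. 2-5 dogs per dose.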

Canis familiaris [19] = species on record: Canis familiaris; test: Maximum rate of rise of the upstroke of transmembrane potential, in canine Purkinje Fibers at a concentration of 0.10 uM at 300 ms (simulating tachycardia); format: functional; details: Canis lupus familiaris, Purkinje fiber; in short: as §2
Canis familiaris [20] = species on record: Canis familiaris; test: Repolarization to reach -60mV, in canine Purkinje Fibers at a concentration of 0.10 uM at 300 ms (simulating tachycardia); format: functional, Canis lupus familiaris, Purkinje fiber; in short: as §2
Canis familiaris [21] = species on record: Canis familiaris; test: repolarization to reach -60mV, in canine Purkinje Fibers at a concentration of 0.10 uM at 1000 ms (simulating normal heart rate); format: functional, Canis lupus familiaris, Purkinje fiber; in short: as §1
Canis familiaris [22] = species on record: Canis familiaris; test: Maximum rate of rise of the upstroke of transmembrane potential, in canine Purkinje Fibers at a concentration of 0.10 uM at 1000 ms (simulating normal heart rate); format: functional; details: Canis lupus familiaris, Purkinje fiber; in short: as §2

| SMILES | APD (Canis familiaris [1]) [%] | APD (Canis familiaris [2]) [%] | Vmax (Canis familiaris [3]) | Vmax (Canis familiaris [4]) | further results |
| --- | --- | --- | --- | --- | --- |
| CN(Cc1nc2ccccc2n1C)CC(O)COc1ccc(NS(C)(=O)=O)cc1 (stereo not given) | 19 | 12 | 4 | 7 |  |
| CN(Cc1nc2ccccc2[nH]1)CC(O)COc1ccc(NS(C)(=O)=O)cc1 (stereo not given) | 14 | 3 | -11 | 1 |  |
| CN(Cc1ccc2ccccc2n1)C[C@H](O)COc1ccc(NS(C)(=O)=O)cc1 | 54 | 27 | 0 | -5 | APD (Canis familiaris [5]): 22%; Vmax (Canis familiaris [6]): 0; APD (Canis familiaris [7]): 14%; APD (Canis familiaris [8]): 13%; Vmax (Canis familiaris [9]): -4; Vmax (Canis familiaris [10]): -3; APD (Canis familiaris [11]): 40%; Vmax (Canis familiaris [12]): 9 |
| COc1ccc2nc(CN(C)CC(O)COc3ccc(NS(C)(=O)=O)cc3)ccc2c1 (stereo not given) | 54 | 16 | -6 | 0 |  |
| CN(Cc1ccc2cc(NS(C)(=O)=O)ccc2n1)CC(O)COc1ccc(NS(C)(=O)=O)cc1 (stereo not given) | 66 | 18 | -1 | -6 | APD (Canis familiaris [5]): 42%; Vmax (Canis familiaris [6]): -10; APD (Canis familiaris [7]): 17%; APD (Canis familiaris [8]): 13%; Vmax (Canis familiaris [9]): -2; Vmax (Canis familiaris [10]): -4; APD (Canis familiaris [11]): 55%; Vmax (Canis familiaris [12]): -12 |
| CN(Cc1cnc2ccccc2n1)CC(O)COc1ccc(NS(C)(=O)=O)cc1 (stereo not given) | 26 | 8 | 6 | 1 |  |
| O=[N+]([O-])c1ccc(OCC(O)CN2CCN(c3ccccn3)CC2)cc1 (stereo not given) | 29 | 15 | -19 | 8 | ACT (Canis familiaris [13]): 16; HR (Canis familiaris [14]): -33; MBP (Canis familiaris [15]): -33; AERP (Canis familiaris [16]): 69; VERP (Canis familiaris [17]): 25; VCT (Canis familiaris [18]): -7 |
| Cc1nc2ccccc2nc1CN(C)CC(O)COc1ccc(NS(C)(=O)=O)cc1 (stereo not given) | 17 | 11 | 3 | 7 |  |
| CN(Cc1ccc2ccccc2n1)CC(O)COc1ccc(-n2ccnc2)cc1 (stereo not given) | 39 | 10 | -11 | -15 |  |
| CN(Cc1ccc2ccccc2n1)CC(O)COc1ccc([N+](=O)[O-])cc1 (stereo not given) | 63 | 27 | -10 | 0 |  |
| CN(CCCOc1ccc(NS(C)(=O)=O)cc1)Cc1ccc2ccccc2n1 | 45 | 22 | 3 | 5 | ACT (Canis familiaris [13]): -6; HR (Canis familiaris [14]): -23; MBP (Canis familiaris [15]): -11; AERP (Canis familiaris [16]): 52; VERP (Canis familiaris [17]): 30; VCT (Canis familiaris [18]): 1 |
| Cn1c(N2CCN(CC(O)COc3ccc(NS(C)(=O)=O)cc3)CC2)nc2ccccc21 (stereo not given) | 83 | 21 | -9 | -3 |  |
| CN(CCCOc1ccc(NS(C)(=O)=O)cc1)Cc1cnc2ccccc2n1 | 62 | 27 | -14 | -16 |  |
| CC(C)N(Cc1ccc2ccccc2n1)CC(O)COc1ccc(NS(C)(=O)=O)cc1 (stereo not given) | 49 | 30 | -11 | -10 |  |
| CS(=O)(=O)Nc1ccc(OCCCN(Cc2ccc3cc(NS(C)(=O)=O)ccc3n2)C2CCCC2)cc1 |  |  |  |  | Vmax (Canis familiaris [19]): 8; APD (Canis familiaris [20]): 13%; APD (Canis familiaris [21]): 30%; Vmax (Canis familiaris [22]): 7 |
| CN(Cc1ccc2ccccc2n1)CC(O)COc1ccc(C#N)cc1 (stereo not given) | 41 | 0 | 8 | 19 |  |
| CN(Cc1ccc2ccccc2n1)C[C@@H](O)COc1ccc(NS(C)(=O)=O)cc1 | 70 | 27 | -1 | 4 | APD (Canis familiaris [5]): 25%; Vmax (Canis familiaris [6]): 6; APD (Canis familiaris [7]): 22%; APD (Canis familiaris [8]): 12%; Vmax (Canis familiaris [9]): -4; Vmax (Canis familiaris [10]): -9; APD (Canis familiaris [11]): 48%; Vmax (Canis familiaris [12]): 9 |
| CN(Cc1ccc2cc(Cl)ccc2n1)CC(O)COc1ccc(NS(C)(=O)=O)cc1 (stereo not given) | 65 | 29 | -2 | 0 |  |
| CN(Cc1cc2ccccc2o1)CC(O)COc1ccc(NS(C)(=O)=O)cc1 (stereo not given) | 47 | 16 | 16 | 4 |  |
| CN(Cc1ccc2ccccc2n1)CC(O)COc1ccc(-c2nn[nH]n2)cc1 (stereo not given) | 11 | 4 | 4 | -10 |  |
| CS(=O)(=O)Nc1ccc(OCC(O)CN2CCN(c3ncccn3)CC2)cc1 (stereo not given) | 23 | 15 | -12 | -17 |  |
| Cc1nc2ccccc2nc1CN(C)CC(O)COc1ccc(-n2ccnc2)cc1 (stereo not given) | 69 | 24 | 10 | 13 |  |
| CN(Cc1ccc2cc(F)ccc2n1)CC(O)COc1ccc(NS(C)(=O)=O)cc1 (stereo not given) | 55 | 22 | 8 | 11 | APD (Canis familiaris [5]): 31%; Vmax (Canis familiaris [6]): 5; APD (Canis familiaris [7]): 19%; APD (Canis familiaris [8]): 12%; Vmax (Canis familiaris [9]): 3; Vmax (Canis familiaris [10]): 4; APD (Canis familiaris [11]): 50%; Vmax (Canis familiaris [12]): 3 |
| CS(=O)(=O)Nc1ccc(OCC(O)CN2CCN(c3ccccn3)CC2)cc1 (stereo not given) | 53 | 24 | 12 | 9 |  |
